Screening results from PubChem.
TAAR1 antagonist: human TAAR1 antagonists, primary screen, Fluo-8 calcium fluorescence, CHO RD-HGA16 cells; 360,000 tested, 1.5% active; antagonist; AID 624466, 2012; Trace amine-associated receptor 1 (Homo sapiens), Q96RJ0; inhibition, % at 3 µM;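 active = inhibition above a per-plate cutoff, the mean inhibition of test compounds on that plate plus 3 SD, cut at about 49% in these data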
Target sequence (Q96RJ0 whole entry, looked up): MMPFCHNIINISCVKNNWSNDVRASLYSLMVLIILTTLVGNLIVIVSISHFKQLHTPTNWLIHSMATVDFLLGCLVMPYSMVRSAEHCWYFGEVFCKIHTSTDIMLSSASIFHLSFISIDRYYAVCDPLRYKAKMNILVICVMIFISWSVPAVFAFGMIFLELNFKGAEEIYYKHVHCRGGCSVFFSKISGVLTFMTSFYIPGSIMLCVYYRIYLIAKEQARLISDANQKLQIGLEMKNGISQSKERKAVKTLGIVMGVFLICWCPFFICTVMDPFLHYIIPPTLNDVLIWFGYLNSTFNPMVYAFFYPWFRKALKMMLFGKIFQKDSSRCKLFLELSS
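Test system – hTAAR1-expressing CHO RD-HGA16 cells, Gα16-coupled · Also added – β-PEA at EC80 concentration, post-compound challenge · Compound – 3 µM, single point · Incubation – dye loading 75 min at 37 °C, then 30 min room temperature · Measured by – Fluo-8 intracellular calcium dye fluorescence, real-time kinetic reads · Benchmarks – vehicle and agonist controls · Replicates – singlicate, one well per test compound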
TAAR1 agonist: human TAAR1 agonists, primary screen, Fluo-8 calcium fluorescence, CHO RD-HGA16 cells; Trace amine-associated receptor 1 (Homo sapiens), Q96RJ0; vehicle wells 0%, saturating PEA agonist 100%; activation, % at 3 µM; 360,000 tested, 0.99% active; AID 624467, 2012;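 active = activation above the mean activation of all test compounds in the run plus 3 SD, cut at about 38% in these data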
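System: CHO RD-HGA16 cells carrying human TAAR1 plus Gα16; Incubation: 17-24 h seeding, 75 min 37 °C dye, 30 min RT; Measured by: Fluo-8 fluorescence, 5 s baseline then 140 s kinetic read; Control set: DMSO and PEA EC100; Replication: single well for each compound.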
TMEM16A act: TMEM16A chloride channel activators or potentiators, primary screen, cell-based, HTS. Anoctamin-1 (Mus musculus), Q8BHY3. HEK293 TMEM16A/YFP-H148Q/I152L, iodide quench fluorescence; active compounds read low. B-score at 10 µM. 340,000 tested, 0.3% active;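 active = fluorescence-ratio B-score plate-corrected deviation score at least 3 library SD below zero, with starting fluorescence score within 5 deviations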;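 also: channel opened by trigger with iodide after compound preincubation; score built on the fluorescence ratio of max minus min over baseline; more negative score means more quench and so TMEM16A activation or potentiation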
CRFR2-BP antag: antagonists of CRF-BP/CRF-R2 complex, primary screen, cell-based, HEK293, calcium dye fluorescence, uHTS; inhibition, % at 11.8 µM; 350,000 tested, 0.59% active; CRF-induced calcium fluorescence; AID 588475, 2011;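 active = inhibition of the ligand-induced calcium signal above about 50% at the single tested concentration, limit read from the data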
ANO1 block: TMEM16A chloride channel inhibitors, primary screen, cell-based, HTS; Anoctamin-1 (Mus musculus), Q8BHY3; HEK293 TMEM16A/YFP iodide influx fluorescence, ionomycin; normalized B-score (activity score, 25-100; higher = stronger inhibition) at 10 µM; 310,000 tested, 1.2% active; AID 588511, 2011;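 active = ratio plate-corrected score three or more library SD toward inhibition, starting fluorescence score within five deviations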;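 also: score derived from kinetic fluorescence span divided by baseline fluorescence per well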
CRFBP-R2 agonist: agonists of CRF-BP/CRF-R2 complex, primary screen, cell-based, HEK293, calcium dye fluorescence, uHTS | 350,000 tested, 0.46% active | calcium dye fluorescence (FLIPR); percent of saturating CRF peptide response | activation, % at 13.2 µM | CRF-binding protein / CRF receptor 2 complex (human) | AID 588473, 2011;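 active = activation of at least 50%, plus an integration ratio under a set limit after plate pattern correction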
Hits are given with their value; . = inactive; / = no result shown; ! = not confirmed by another sample. A selection: hits, their analogues and other compounds. The true share with any hit is near 3.9%.

SMILES	TAAR1 antagonist	TAAR1 agonist	TMEM16A act	CRFR2-BP antag	ANO1 block	CRFBP-R2 agonist
c1ccc(CC2CCN(c3nnnn3-c3ccccc3)CC2)cc1	.	.	.	.	100	.
O=C1c2ccccc2-c2onc3ccc(Oc4ccccc4)c1c23	67	43	.	.	.	.
CC(=O)Nc1cccc(C(=O)/C=C/c2ccc(/C=C/C(=O)c3cccc(NC(C)=O)c3)cc2)c1	.	.	/	/	.	/
COc1ccc(NC(=S)N2CCC(N(C)CCN3CCOCC3)CC2)cc1Cl	.	.	.	52	.	.
S=C(NCc1ccc(Cl)cc1)NC1CCN(Cc2ccccc2)CC1	.	51	.	.	.	.
CC[C@]12c3[nH]c4cc(CCC(=O)N(C)C)ccc4c3CCN1C(=O)[C@@H](CC(=O)NC(C)(C)C)C[C@@H]2C(=O)N1CCN(C(=O)c2ccco2)CC1	.	.	/	.	/	.
Cc1ccc(Nc2nc(CSc3nnc(-c4cccs4)o3)cs2)cc1	.	.	.	.	.	.
Cc1ccc(C(=O)NC(=S)NNC(=O)c2ccccc2[N+](=O)[O-])cc1	.	38	.	.	.	.
COc1cc(NC(=O)c2cccc3c2C(=O)N(C2CCCCC2)C3)cc(OC)c1OC	52.9	.	.	.	.	.
CCOc1ccc(C2C(C#N)=C(N)SC(N)=C2C#N)c(OCC)c1	.	.	.	.	.	.
Cc1c(N(C)C(=O)c2ccccc2F)c(=O)n(-c2ccccc2)n1C	.	.	-6.53	.	.	.
CCN(Cc1ccccc1)C(=O)CSc1nc(C)cc(=O)[nH]1	.	.	.	.	.	.
O=C1Nc2ccccc2C(=O)N2[C@H](c3cccc(Br)c3)[C@@H]3C(=O)N(Cc4ccccc4)C(=O)[C@@H]3[C@H]12	.	.	-7.1	.	.	.
Cn1c(NC(=O)c2cccc(Cn3cc(Cl)cn3)c2)nc2ccccc21	.	.	.	.	.	.
COc1ccc(S(=O)(=O)N2CCOC2CNC(=O)C(=O)NCCc2ccccc2)cc1OC (stereo not given)	.	.	.	.	.	.
Cc1ccc(-n2[nH]c(C)c(/C=N/Nc3ccc([N+](=O)[O-])cc3[N+](=O)[O-])c2=O)cc1C	.	.	.	85	25	.
COc1ccc2c(c1)C=C([C@@H]1C[C@H]3CN(c4ccccc4)C(=O)[C@]34CCCN14)CO2	.	.	.	.	.	.
Nc1cc(OC(=O)c2cccs2)nn1S(=O)(=O)c1ccc(F)cc1	.	41	.	.	.	.
CN(Cc1ccccc1)c1ccc(C(CC(N)=O)NC(=O)c2ccc(Br)cc2)cc1[N+](=O)[O-] (stereo not given)	.	.	.	.	25	.
Cc1cc(C)c(S(=O)(=O)c2ccccc2C)c(N(C)C)n1	.	.	.	.	.	.
O=C(Nc1ccc(Cl)cc1)c1nc[nH]c1C(=O)NCCCCNC(=O)c1[nH]cnc1C(=O)Nc1ccc(Cl)cc1	51.9	.	.	.	/	.
O=C(NCc1ccccc1)C1=C[C@H](c2ccccc2)C[C@H](OCc2ccc(CO)cc2)O1	.	.	.	83	.	.
CC(=O)c1ccc(OC(=O)c2ccc(-n3nc(C)cc3C)cc2)cc1	.	.	.	.	.	.
CCN(C[C@H]1N[C@@](C)(C(=O)OC)[C@H]2C(=O)N(Cc3ccccc3)C(=O)[C@@H]12)S(=O)(=O)c1ccc(OC)cc1	.	.	/	.	/	.
CCOc1ccc(Cn2nnc(C(=O)NCc3ccc(OC)cc3)c2N)cc1	.	50	.	.	.	.
SMILES	TAAR1 antagonist	TAAR1 agonist	TMEM16A act	CRFR2-BP antag	ANO1 block	CRFBP-R2 agonist
Cc1ccsc1C(=O)OCC(=O)NCc1cccs1	.	.	/	.	/	.
Cc1cc(=O)oc2c3c(cc(OCC(=O)NCc4ccncc4)c12)OC(C)(C)CC3	.	.	.	.	.	.
Cc1ccc(NC(=O)CSc2nc(NS(=O)(=O)c3ccc(C)cc3)cc(=O)[nH]2)cc1	.	.	.	.	.	.
O=C(NCc1ccccc1Br)c1cccs1	.	.	/	/	/	/
COCCNc1nc(NCc2ccc(C(C)C)cc2)c2sccc2n1	.	.	/	/	/	/
COCCNC(=O)C1(C)Cc2c(-c3ccc4c(c3)OCO4)ccnc2O1 (stereo not given)	.	.	/	/	/	/
COc1cccc(CNC(=O)Nc2cccs2)c1	.	.	.	.	.	.
CC1CN(C(=S)NC(=O)c2ccco2)CC(C)O1 (stereo not given)	.	.	.	.	.	.
Cc1ccn2cc(CSc3ccccc3N)nc2c1	.	.	.	61	.	.
COc1ccc(-c2ccc(C(=O)Nc3cccc(C(F)(F)F)c3)c3occc23)c(C)c1	.	.	/	/	/	/
N#CC1(Nc2ccc3ccccc3c2)CCCC1	.	.	.	.	/	.
Cc1ccc(CNc2nc(-c3cccnc3)nc3ccccc23)cc1	.	.	.	.	.	.
CC(C)(C)c1ccc(C2=CC(c3ccccc3)n3ncnc3N2)cc1 (stereo not given)	/	/	.	.	100	.
C#CCOCCOCCOCCNc1nc(N2CCN(C(=O)[C@H](CCC(=O)O)n3cc(CN)nn3)CC2)nc(N2CCN(C(=O)[C@H](CCCN=C(N)N)n3cc(C(N)[C@@H](C)CC)nn3)CC2)n1 (stereo not given in full)	.	.	/	.	/	.
N#C/C(=C\c1ccc(N2CCOCC2)o1)C(=O)NCCc1ccccc1	.	41	.	.	.	200
Nc1ccccc1SC1CC(=O)N(c2ccc3c(c2)OCO3)C1=O (stereo not given)	.	.	.	84	.	.
C=CCCC(=O)N1CCC(n2nccc2NC(=O)c2ccc(OC)cc2)CC1	.	.	.	66.3	.	.
CCc1ccccc1NC(=O)CNC(=O)c1cc(C2CC2)nc2c1cnn2C(C)C	.	.	.	.	/	.
COC(=O)CC1SC(=O)NC1=Nc1ccc(OC)cc1 (stereo not given)	.	.	.	73.3	.	.
O=C(Nc1cccc([N+](=O)[O-])c1)c1cc2ccccc2cc1O	.	.	.	.	100	.
O=C1N[C@@H](Cc2ccccc2)COC(=O)[C@H](Cc2ccc(F)cc2)CC/C=C/C[C@@H]1CC(=O)N(CCO)Cc1ccccc1	.	.	.	.	/	.
COc1ccccc1NC(=O)Cn1c(=O)n(CCc2c[nH]c3ccccc23)c(=O)c2cccnc21	57	.	.	.	.	.
CC(=O)c1cccc(Nc2cc(C)nc3ccccc23)c1	.	.	.	.	.	.
O=C1Cc2ccccc2Sc2ccc(O)cc21	.	.	.	.	.	92
